PG9 Ab binder = PG9 antibody binding by small molecule; TR-FRET gp120-PG9 antibody binding; inhibition, % at 6.7 µM; hit rate 0.43% among 360,000; in the data active means inhibition above about 8.5%
NR2E3 ag-1 = agonists of human NR2E3 nuclear receptor; Q9Y5X4; CHO-S Gal4-NCOR/VP16-NR2E3 two-hybrid, luciferase; inhibition of corepressor binding, % at 3.98 µM; hit rate 0.35% among 360,000; AID 602229;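 active means inhibition above the mean of all tested compounds plus 3 SD, cut at about 70% in these data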;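 further: higher means lower luciferase signal from less NR2E3 corepressor binding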
Rev-erbA mod = modulators of human Rev-erb alpha DNA binding; P20393; Rev-erbα–FITC-DNA binding, fluorescence polarization, 90 min; activity, % at 10 µM; hit rate 0.79% among 370,000; AID 1259318;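 active means activity above about 14%, limit read from the data; passing the limit was not always enough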
Target sequence (P20393 whole entry, looked up): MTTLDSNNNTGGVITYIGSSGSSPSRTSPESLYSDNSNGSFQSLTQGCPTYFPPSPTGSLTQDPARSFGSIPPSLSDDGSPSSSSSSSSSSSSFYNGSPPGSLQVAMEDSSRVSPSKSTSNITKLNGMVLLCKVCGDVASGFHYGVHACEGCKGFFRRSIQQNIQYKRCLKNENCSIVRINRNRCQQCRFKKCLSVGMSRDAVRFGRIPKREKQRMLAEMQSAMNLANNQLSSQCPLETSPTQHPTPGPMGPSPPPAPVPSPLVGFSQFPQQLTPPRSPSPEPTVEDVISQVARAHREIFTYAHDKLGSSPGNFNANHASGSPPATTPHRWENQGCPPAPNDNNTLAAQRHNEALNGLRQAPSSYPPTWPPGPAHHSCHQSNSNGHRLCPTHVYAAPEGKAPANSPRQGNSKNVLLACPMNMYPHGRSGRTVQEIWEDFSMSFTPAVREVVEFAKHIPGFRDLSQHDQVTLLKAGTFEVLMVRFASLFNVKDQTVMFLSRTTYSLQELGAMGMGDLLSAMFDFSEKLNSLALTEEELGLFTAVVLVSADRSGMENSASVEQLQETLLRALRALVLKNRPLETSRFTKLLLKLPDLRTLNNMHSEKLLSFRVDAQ
NR2E3 ag-2 = NR2E3 (human) agonism. hit rate 0.12% among 320,000. AID 2300. GST-NR2E3/biotin-RetCOR TR-FRET, 1536-well. Q9Y5X4. inhibition of corepressor binding, % at 4.78 µM;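 active means percent inhibition above the cutoff of mean plus 3 SD of all tested compounds, set per screening campaign, cut at about 20% in these data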
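Material: NR2E3–RetCOR corepressor complex / Incubation: Compound–protein incubation for 5 h at 4 °C / Dosing: compound at 4.8 µM, single dose / Detection: time-resolved FRET / Benchmarks: high control biotin, low control 0.6% DMSO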
PG9 bind confirm = PG9 antibody binding, confirmed; shares compounds with PG9 Ab binder; TR-FRET PG9 antibody binding, biochemical; inhibition, % at 6.7 µM; hit rate 90% among 1,500; AID 651571; in the data active means inhibition above about 9%
PGV04 Ab binding = PGV04 control antibody binding, counter-screen; inhibition, % at 6.7 µM; TR-FRET PGV04 antibody-gp120 binding, biochemical; hit rate 95% among 1,500; shares compounds with PG9 Ab binder; in the data active means inhibition above about 9.5%
PG9 binder DR = small molecules binding HIV-1 gp120 antibody PG9 | TR-FRET PG9 antibody-gp120 binding inhibition | IC50, µM | AID 651848 | shares compounds with PG9 Ab binder | 95 tested, under 10 active; in the data active means IC50 below about 10 µM
PGV04 DR counter = counter-screen for PG9 binders: binding to control antibody PGV04. shares compounds with PG9 Ab binder. TR-FRET binding to control antibody PGV04. IC50, µM. hit rate 20% among 95
PG126 DR counter = binds control antibody PG126 in PG9 counter-screen. shares compounds with PG9 Ab binder. TR-FRET binding to antibody PG126, counterscreen. IC50, µM. hit rate 20% among 95. AID 651939
A number is an active result; . = inactive; / = not tested or not shown. An excerpt weighted towards active compounds, which were near 1.5% of everything screened. Unless noted, no stated cut-off is given here; in the data, active means IC50 below about 9 µM; inactive means the rest.

SMILES	PG9 Ab binder	NR2E3 ag-1	Rev-erbA mod	NR2E3 ag-2	PG9 bind confirm	PGV04 Ab binding	others
CCCCN1CCCOc2cc(Br)ccc2S1(=O)=O	/	/	.	/	/	/
Cn1nnnc1Sc1ncnc2scc(-c3cccc(C(F)(F)F)c3)c12	.	.	.	/	/	/
COc1ccc(C(=O)Nc2ccc(Cl)cc2C(=O)NCc2ccco2)cc1	11	.	.	.	.	17
CC(=O)c1ccc(NC(=O)c2ccc(-n3cnnn3)cc2)cc1	17	.	.	/	33	46
COc1ccc(CNCC#Cc2cccnc2)c(OC)c1	/	/	.	/	/	/
COCOc1ccc(/C=C/C(=O)c2c(OCOC)cc(OCOC)c(CC=C(C)C)c2O)cc1OCOC	/	.	/	.	/	/
Cc1ccccc1CSCC(=O)N1CCN(c2ccccc2)CC1	.	.	.	.	/	/
CC1=C2NC(N)=[N+](Cc3ccc4c(c3)OCO4)CC2NOC1 (stereo not given)	/	/	.	/	/	/
COc1ccc(OC)c(S(=O)(=O)Nc2ccc(C(C)=O)cc2)c1	8.6	.	.	.	21	19	PG9 binder DR=.;PGV04 DR counter=.;PG126 DR counter=.
S=c1[nH]ccc2ccccc12	11	.	.	/	.	11
CCCC1CCC2(CC1)CCC2OC(=S)Nc1ccccc1 (stereo not given)	/	/	.	/	/	/
CCN=C1SC(C(N)=O)CC(=O)N1CC (stereo not given)	9.0	.	.	.	.	18
CC(=O)N1CCCc2cc(S(=O)(=O)Nc3cccc(C)c3C)ccc21	.	.	.	.	/	/
Nn1c(SCC(=O)NC2CCCCC2)nnc1-c1cc(-c2ccc(F)cc2)n[nH]1	/	/	.	/	/	/
CCOc1cccc(NC(=O)CSc2nc(C)c3c(c2C#N)CCCC3)c1	12	.	.	.	16	29
Cc1ccc(NC(=O)Cn2cc(C(=O)C3CC3)c3ccccc32)cc1	10	.	.	.	.	11
C[C@H]1CC2C3CCC4=CC(=O)C=C[C@]4(C)[C@@]3(F)[C@@H](O)C[C@]2(C)[C@@]1(O)C(=O)COP(=O)(O)O (stereo not given in full)	/	/	.	/	/	/
Cc1ccccc1NC(=O)CCC(=O)OCC(=O)c1ccc(-c2ccccc2)cc1	13	.	.	.	13	24
CC(=O)c1sc(C(C)(C)C)cc1NC(=O)CCC(=O)O	10	.	.	.	19	23
O[C@@H]1COC2C1OC[C@@H]2O (stereo not given in full)	/	/	.	/	/	/
Cc1onc(-c2ccccc2)c1C(=O)Nc1cccc2nsnc12	66	.	.	.	72	81
COc1ccc(OC)c(S(=O)(=O)N2CCC(C(=O)NCC3COCCO3)CC2)c1 (stereo not given)	/	/	.	/	/	/
Cc1cc(SCCC(=O)O)nc2c(C)cccc12	11	.	.	.	14	18
COC(=O)[C@H](CC(C)C)N(CCCc1cn(CC2CCCCC2)nn1)S(=O)(=O)c1ccccc1Br	/	/	.	/	/	/
O=S(=O)(c1ccccc1F)N1CCC(c2nc3ccccc3o2)CC1	/	/	.	/	/	/
SMILES	PG9 Ab binder	NR2E3 ag-1	Rev-erbA mod	NR2E3 ag-2	PG9 bind confirm	PGV04 Ab binding	others
C[C@@H]1OCN(C)[C@H]2C[C@H]3c4[nH]c5cccc(-c6cccc(F)c6)c5c4CCN3C(=O)[C@@H]12	/	/	.	/	/	/
COc1c(C(=O)Nc2ccc(Br)cn2)ccc2ccccc12	.	.	.	.	/	/
Cc1[nH]c2ccccc2c1C1=CC(=O)C=CC1=O	10	.	.	/	20	25
CCOC(=O)[C@@]12CCC3=C1N(CCC3)C(=O)[C@H](CC(=O)N1CCN(C(=O)C3CC3)CC1)C2	/	/	.	/	/	/
COC(=O)c1cc2ccsc2n1CC(=O)N1CCCc2ccccc21	.	.	.	.	/	/
COc1ccc(-c2cn3c(C)c(C(=O)Nc4cc(NC(C)=O)ccc4OC)sc3n2)cc1	12	.	.	.	9.8	31
NC(=O)c1nn(-c2ccccc2)nc1NC(=O)Cn1nnc(-c2ccccc2)n1	8.6	.	.	.	18	19
CC(=O)c1ccc(N2CCN(C(=O)/C=C/c3ccc(S(=O)(=O)N4CCOCC4)cc3)CC2)cc1	.	.	.	.	/	/
CCCc1[nH]nc2c1C(c1ccc(OCCN3CCOCC3)c(OC)c1)C(C#N)=C(N)O2 (stereo not given)	.	.	.	.	/	/
N#Cc1c(SC(C(=O)O)c2ccccc2)nc2c(c1-c1cccs1)CCCC2 (stereo not given)	20	.	.	.	32	44
COc1cc(NC(=O)Cc2nn(C)c(=O)c3ccccc23)cc(OC)c1	.	.	.	.	/	/
Cc1ccc(-c2nc3cccnc3s2)cc1NS(C)(=O)=O	9.2	.	.	.	29	34
O=C(COC(=O)c1ccc(Cl)cc1O)Nc1cccnc1Cl	.	.	.	.	/	/
Cc1[nH]n2c(=O)cc(C(C)C)nc2c1-c1ccccc1	.	.	.	.	/	/
O=C(Nc1ccc(Cl)cc1Cl)c1ccc(-c2ccccc2)cc1	11	.	.	.	33	49
COC(=O)Nc1nc(-c2ccccc2)c(C(=O)c2ccccc2)s1	20	.	.	.	19	19	PG9 binder DR=.;PGV04 DR counter=.;PG126 DR counter=.
COc1ccc(C(=O)NCCNc2nc3ccc(C)cc3cc2C#N)cc1	45	.	.	.	12	36
CCOC(=O)c1ccc(Nc2ncnc3ccc(C)cc23)cc1	8.9	.	.	.	14	22
CC(OC(=O)/C(C#N)=C/c1ccc(N(C)C)cc1)C(=O)NCc1ccco1 (stereo not given)	10	.	.	.	17	24
Cc1ccc(C2/C(=C(\O)c3ccc4c(c3)OCCO4)C(=O)C(=O)N2CC2CCCO2)cc1 (stereo not given)	9.7	.	.	/	20	22
COc1cc(CN(C2CCCCC2C)S(=O)(=O)c2ccc(S(=O)(=O)NC3CC3)cc2)cc(OC)c1OC (stereo not given)	11	.	.	.	.	.	PG9 binder DR=.;PGV04 DR counter=.;PG126 DR counter=.
C[C@H]1[C@H](c2ccccc2)OC(O)([C@H](Cc2ccccc2)NC(=O)OC(C)(C)C)CN1C (stereo not given in full)	/	/	.	/	/	/
O=C(c1cc([N+](=O)[O-])ccc1N1CCOCC1)N1CCN(c2ccc([N+](=O)[O-])cc2)CC1	18	.	.	.	.	.	PG9 binder DR=.;PGV04 DR counter=.;PG126 DR counter=.
Cc1ccc(S(=O)(=O)c2cn(CC(=O)Nc3ccccc3)c3ccc(F)cc3c2=O)cc1	14	.	.	.	17	25
Cc1cc(N=Cc2c(O)ccc3cc(Br)ccc23)no1	9.1	.	.	.	.	10

Bioassay records deposited in PubChem by several laboratories.
